Data published in ChEMBL document CHEMBL3286330, “Multivalent design of long-acting β(2)-adrenoceptor agonists incorporating biarylamines” (Bioorg Med Chem Lett, 2014).
Calls of active or inactive are those of the source. No cut-off for these calls is given here.

What was measured:
[1] = biological target: T1, Beta-2 adrenergic receptor (Homo sapiens, UniProt P07550); test: Agonist activity at human beta2 receptor in BEAS-2B cells assessed as cAMP accumulation by radioimmunoassay; type: functional, cell-based
T1 sequence (P07550 whole entry): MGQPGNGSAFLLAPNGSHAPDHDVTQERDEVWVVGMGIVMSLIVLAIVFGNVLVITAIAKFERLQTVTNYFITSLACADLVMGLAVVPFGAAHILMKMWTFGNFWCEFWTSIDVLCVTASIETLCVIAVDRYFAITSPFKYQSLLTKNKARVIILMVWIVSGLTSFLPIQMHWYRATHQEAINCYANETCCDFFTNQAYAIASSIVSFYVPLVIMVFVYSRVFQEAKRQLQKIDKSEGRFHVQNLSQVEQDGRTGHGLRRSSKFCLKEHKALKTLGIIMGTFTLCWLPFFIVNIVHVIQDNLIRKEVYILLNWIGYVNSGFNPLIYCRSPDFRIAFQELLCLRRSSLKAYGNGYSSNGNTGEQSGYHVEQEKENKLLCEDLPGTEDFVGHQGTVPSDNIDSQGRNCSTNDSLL

[2] = biological target: T2, Beta-2 adrenergic receptor (Cavia porcellus, UniProt Q8K4Z4); test: Agonist activity at beta2 receptor in guinea pig trachea assessed as slow onset of inhibition of electrically stimulated contraction
T2 sequence (Q8K4Z4 whole entry): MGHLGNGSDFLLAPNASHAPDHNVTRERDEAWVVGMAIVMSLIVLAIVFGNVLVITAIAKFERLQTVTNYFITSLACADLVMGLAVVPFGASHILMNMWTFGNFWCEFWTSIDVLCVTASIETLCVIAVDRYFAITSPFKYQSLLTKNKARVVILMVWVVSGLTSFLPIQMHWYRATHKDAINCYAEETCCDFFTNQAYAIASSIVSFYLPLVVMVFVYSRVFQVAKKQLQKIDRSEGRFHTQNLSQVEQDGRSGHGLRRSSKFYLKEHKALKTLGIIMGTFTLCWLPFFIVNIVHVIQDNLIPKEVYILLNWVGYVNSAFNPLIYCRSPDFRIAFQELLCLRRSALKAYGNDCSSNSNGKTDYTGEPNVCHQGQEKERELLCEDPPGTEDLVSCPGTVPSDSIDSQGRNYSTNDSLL
In short: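 Guinea pigs pretreated with 6-hydroxy-dopamine (200 mg/kg i.p.) 24 h before. Opened 5 mm tracheal rings between platinum electrodes in normal-K+ (4.7 mM) Krebs at 37 °C with 10 µM indomethacin, 1 µM choline, 3 µM guanethidine. Field stimulation: 9 V, 10 Hz, 1 ms pulses, 10 s train every 100 s. Resting tension 1 g, 1 h equilibration. Onset is the time to maximum effect at an EC80 concentration; slow is >30 min.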

[3] = biological target: T1, Beta-2 adrenergic receptor; test: Agonist activity at human recombinant beta2 receptor assessed as cAMP accumulation by radioimmunoassay and cell based assay; type: functional
[4] = biological target: T3, Beta-1 adrenergic receptor (Homo sapiens, UniProt P08588); test: Agonist activity at human recombinant beta1 receptor assessed as cAMP accumulation by radioimmunoassay and cell based assay
T3 sequence (P08588 whole entry): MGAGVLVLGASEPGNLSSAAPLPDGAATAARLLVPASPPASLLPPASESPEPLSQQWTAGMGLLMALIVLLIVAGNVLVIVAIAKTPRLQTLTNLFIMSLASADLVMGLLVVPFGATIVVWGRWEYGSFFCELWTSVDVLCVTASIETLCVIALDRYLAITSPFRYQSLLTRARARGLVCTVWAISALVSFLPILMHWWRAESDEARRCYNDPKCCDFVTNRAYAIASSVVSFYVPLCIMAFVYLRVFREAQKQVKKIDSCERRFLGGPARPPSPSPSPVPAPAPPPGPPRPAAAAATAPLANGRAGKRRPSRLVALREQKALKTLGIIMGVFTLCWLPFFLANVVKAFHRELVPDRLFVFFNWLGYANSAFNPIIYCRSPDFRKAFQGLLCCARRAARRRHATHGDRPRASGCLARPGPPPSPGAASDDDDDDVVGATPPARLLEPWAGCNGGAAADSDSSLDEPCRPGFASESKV

Homo sapiens [5] = species on record: Homo sapiens; test: Selectivity ratio EC50 for human beta2 receptor to EC50 for human beta3 receptor
In short: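 cAMP accumulation in whole cells overexpressing cloned human β-adrenoceptor subtypes, measured by homogeneous radioimmunoassay (Flashplate). Reported as pEC50. Functional selectivity is the ratio of EC50 values (β3 EC50/β2 EC50 for β3; β1 EC50/β2 EC50 for β1).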

[6] = biological target: Beta-3 adrenergic receptor (Homo sapiens, UniProt P13945); test: Agonist activity at human recombinant beta3 receptor assessed as cAMP accumulation by radioimmunoassay and cell based assay
Beta-3 adrenergic receptor, sequence (P13945 whole entry): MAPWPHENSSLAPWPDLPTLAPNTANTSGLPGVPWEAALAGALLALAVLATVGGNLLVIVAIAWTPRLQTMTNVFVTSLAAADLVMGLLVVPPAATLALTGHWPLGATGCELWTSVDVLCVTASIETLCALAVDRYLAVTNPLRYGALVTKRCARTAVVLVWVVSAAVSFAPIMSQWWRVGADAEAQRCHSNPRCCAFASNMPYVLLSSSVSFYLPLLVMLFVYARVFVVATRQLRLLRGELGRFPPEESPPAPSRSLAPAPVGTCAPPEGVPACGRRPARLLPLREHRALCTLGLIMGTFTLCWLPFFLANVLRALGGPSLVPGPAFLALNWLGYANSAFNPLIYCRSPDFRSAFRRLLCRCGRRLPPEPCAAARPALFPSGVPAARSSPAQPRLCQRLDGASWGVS

Homo sapiens [7] = species on record: Homo sapiens; test: Selectivity ratio EC50 for human beta2 receptor to EC50 for human beta1 receptor
In short: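 cAMP accumulation in whole cells overexpressing cloned human β2- or β1-adrenoceptor, measured by homogeneous radioimmunoassay. Selectivity is the ratio of agonist EC50s, β1 EC50/β2 EC50.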

Cavia porcellus [8] = test: Inhibition of acetylcholine-induced bronchoconstriction in male guinea pig assessed as pulmonary resistance at 1 -100 ug/ml administered via nebulization for 10 mins measured after 1.5 hrs by plethysmograph; type: functional, organism-based
Cavia porcellus [9] = test: Inhibition of acetylcholine-induced bronchoconstriction in male guinea pig assessed as pulmonary resistance administered via nebulization for 10 mins measured after 72 hrs by plethysmograph; type: functional, organism-based
In short: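 Guinea pigs dosed by nebulizer, 72 h before measurement. Pulmonary resistance measured in anesthetized, spontaneously breathing animals by head-out plethysmograph. Bronchoconstriction induced by increasing intravenous acetylcholine doses; PD2 is the ACh dose that doubles baseline resistance.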

[10] = biological target: T1, Beta-2 adrenergic receptor; test: Displacement of [3H]dihydroalprenolol from beta2 receptor (unknown origin) by liquid scintillation counting and cell based assay
[11] = biological target: T3, Beta-1 adrenergic receptor; test: Displacement of [3H]dihydroalprenolol from beta1 receptor (unknown origin) by liquid scintillation counting and cell based assay
Homo sapiens [12] = species on record: Homo sapiens; test: Selectivity ratio Ki for beta1 receptor (unknown origin) to Ki for beta2 receptor (unknown origin)
[13] = biological target: T2, Beta-2 adrenergic receptor; test: Agonist activity at beta2 receptor in guinea pig trachea assessed as fast onset of inhibition of electrically stimulated contraction

EC50 [3] | Ki [10] | Ki [11] | Ratio Ki (Homo sapiens [12]) | Structure (SMILES) | other results
0.501 nM | – | – | – | COc1ccc(Nc2ccc(CCNC[C@H](O)c3ccc(O)c(CO)c3)cc2)cc1-c1ccccc1 | EC50 [1]: 3.98 nM; EC50 [2]: 2 nM
0.126 nM | – | – | – | COc1ccc(Nc2ccc(CCNC[C@H](O)c3ccc(O)c(NC=O)c3)cc2)cc1-c1ccccc1 | EC50 [1]: 0.794 nM; EC50 [4]: 10 nM; Ratio EC50 (Homo sapiens [5]): 26; EC50 [2]: 12.6 nM; EC50 [6]: 3.16 nM; Ratio EC50 (Homo sapiens [7]): 75
0.126 nM | – | – | – | COc1ccc(Nc2ccc(CCNC[C@H](O)c3ccc(O)c4[nH]c(=O)ccc34)cc2)cc1-c1ccccc1 | EC50 [1]: 0.398 nM; EC50 [4]: 7.94 nM; Ratio EC50 (Homo sapiens [5]): 100; EC50 [2]: 2 nM; inhibition (Cavia porcellus [8]): Active; EC50 [6]: 12.6 nM; Ratio EC50 (Homo sapiens [7]): 56; inhibition (Cavia porcellus [9]): Dose-dependent effect
25.1 nM | 31600 nM | > 10000 nM | – | OCc1cc(C(O)CNCCc2ccc(Br)cc2)ccc1O (racemic) | –
1580 nM | > 10000 nM | > 10000 nM | – | OCc1cc(C(O)CNCCc2ccc(NCc3ccc(Cl)c(Cl)c3)cc2)ccc1O (racemic) | –
158 nM | > 10000 nM | > 10000 nM | – | OCc1cc(C(O)CNCCc2ccc(NCc3ccc4ccccc4c3)cc2)ccc1O (racemic) | –
398 nM | 12600 nM | > 10000 nM | – | OCc1cc(C(O)CNCCc2ccc(N3CCC(c4ccccc4)CC3)cc2)ccc1O (racemic) | –
501 nM | 15800 nM | 79400 nM | 4.8 | OCc1cc(C(O)CNCCc2ccc(N3CCC(Cc4ccccc4)CC3)cc2)ccc1O (racemic) | –
1580 nM | 200000 nM | 126000 nM | 0.6 | OCc1cc(C(O)CNCCc2ccc(N3CCC(CCCc4ccccc4)CC3)cc2)ccc1O (racemic) | –
1260 nM | 39800 nM | 126000 nM | 3.4 | O=C(c1ccccc1)C1CCN(c2ccc(CCNCC(O)c3ccc(O)c(CO)c3)cc2)CC1 (racemic) | –
200 nM | 31600 nM | > 10000 nM | – | OCc1cc(C(O)CNCCc2ccc(N3CCN(c4ccccc4)CC3)cc2)ccc1O (racemic) | –
631 nM | > 10000 nM | > 10000 nM | – | COc1ccc(CN2CCN(c3ccc(CCNCC(O)c4ccc(O)c(CO)c4)cc3)CC2)cc1 (racemic) | –
10000 nM | > 10000 nM | > 10000 nM | – | CC(=O)N1CCN(c2ccc(CCNCC(O)c3ccc(O)c(CO)c3)cc2)CC1 (racemic) | –
1000 nM | > 10000 nM | > 10000 nM | – | O=C(Cc1ccccc1)NC1CCN(c2ccc(CCNCC(O)c3ccc(O)c(CO)c3)cc2)CC1 (racemic) | –
20 nM | 316 nM | 6310 nM | 16 | OCc1cc(C(O)CNCCc2ccc(Nc3ccc(Oc4ccccc4)cc3)cc2)ccc1O (racemic) | –
2.51 nM | 316 nM | 12600 nM | 34 | OCc1cc(C(O)CNCCc2ccc(Nc3ccc4ccccc4c3)cc2)ccc1O (racemic) | –

EC50 [3] | Ki [10] | Ki [11] | Ratio Ki (Homo sapiens [12]) | Structure (SMILES) | other results
3.98 nM | 1260 nM | 31600 nM | 27 | COc1ccc(Nc2ccc(CCNCC(O)c3ccc(O)c(CO)c3)cc2)cc1 (racemic) | –
200 nM | 6310 nM | 31600 nM | 5.4 | OCc1cc(C(O)CNCCc2ccc(Nc3cccc4ccccc34)cc2)ccc1O (racemic) | –
7.94 nM | 794 nM | 25100 nM | 31 | OCc1cc(C(O)CNCCc2ccc(Nc3ccc4c(c3)CCC4)cc2)ccc1O (racemic) | –
7.94 nM | 316 nM | 12600 nM | 36 | OCc1cc(C(O)CNCCc2ccc(Nc3ccc(-c4ccccc4)cc3)cc2)ccc1O (racemic) | –
2 nM | 316 nM | 12600 nM | 40 | OCc1cc(C(O)CNCCc2ccc(Nc3cccc(-c4ccccc4)c3)cc2)ccc1O (racemic) | –
1.26 nM | 63.1 nM | 20000 nM | 319 | COc1ccc(Nc2ccc(CCNCC(O)c3ccc(O)c(CO)c3)cc2)cc1-c1ccccc1 (racemic) | –
10 nM | 631 nM | 12600 nM | 17 | COc1cccc(Nc2ccc(CCNCC(O)c3ccc(O)c(CO)c3)cc2)c1 (racemic) | –
1.26 nM | 158 nM | 31600 nM | 178 | CCOc1ccc(Nc2ccc(CCNCC(O)c3ccc(O)c(CO)c3)cc2)cc1 (racemic) | EC50 [2]: 200 nM
2.51 nM | 79.4 nM | 7940 nM | 81 | CSc1ccc(Nc2ccc(CCNCC(O)c3ccc(O)c(CO)c3)cc2)cc1 (racemic) | –
2.51 nM | 100 nM | 15800 nM | 158 | CC(C)Oc1ccc(Nc2ccc(CCNCC(O)c3ccc(O)c(CO)c3)cc2)cc1 (racemic) | –
200 nM | 1580 nM | 39800 nM | 23 | OCc1cc(C(O)CNCCc2ccc(Nc3ccc(O)cc3)cc2)ccc1O (racemic) | –
31.6 nM | 1260 nM | 7940 nM | 6.5 | OCc1cc(C(O)CNCCc2ccc(Nc3ccc(F)cc3)cc2)ccc1O (racemic) | –
6.31 nM | 251 nM | 10000 nM | 36 | COC(=O)c1ccc(Nc2ccc(CCNCC(O)c3ccc(O)c(CO)c3)cc2)cc1 (racemic) | –
– | 3.16 nM | 10000 nM | 3030 | O=CNc1cc([C@@H](O)CNCCc2ccc(NC[C@H](O)c3ccccc3)cc2)ccc1O [MILVETEROL] | EC50 [13]: 0.0501 nM
– | – | – | – | OCc1cc(C(O)CNCCCCCCOCCCCc2ccccc2)ccc1O (configuration not stated) [SALMETEROL] | EC50 [2]: 31.6 nM; EC50 [6]: 1000 nM
